Hep lipid drop – hepatic lipid droplet formation modulation; AML12 mouse hepatocytes, oleate lipid droplets, BODIPY imaging; 240,000 compounds, 0.4% hits; inhibition, % at 6.5 µM;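 active = lipid droplet intensity inhibited by at least 50%, with more than 500 cells counted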
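material = mouse AML12 hepatocyte cell line, fixed after treatment | also added = 100 µM oleic acid challenge | doses = compound at 6.5 µM only | schedule = overnight exposure | technique = Image-based BODIPY and DAPI two-channel analysis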
MPTP block – inhibitors of mitochondrial permeability transition pore | isolated mouse mitochondria, Ca2+ swelling absorbance, 30 min | inhibition, % at 10 µM | 360,000 compounds, 1.4% hits | AID 602449;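 active = inhibition of 50% or more, scaled per plate between neutral and stimulator controls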;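 also: 0% = DMSO wells given calcium and 100% = 1 mM EGTA wells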
DTT redox prof – compounds producing H2O2 with reducing agent – biochemical, NIH compound library profiling, artefact control for MLSCN library redox annotation, primary screen; DTT-dependent redox cycling H2O2, phenol red/HRP absorbance; 100% = 100 µM peroxide control, 0% = buffer; activation, % at 10 µM; 200,000 compounds, 0.03% hits; AID 878;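 active = activation of at least 50% relative to the plate's high and low controls in the primary single-dose screen; inactive = activation below 50%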;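 also: compound incubated with DTT at 0.8 mM final as the reducing agent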
L major viab – reduces viability of Leishmania major promastigotes. 200,000 compounds, 9% hits. resazurin fluorescence viability. inhibition, % at 10 µM; in the data active = inhibition above about 50%;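 also: promastigotes grown with compound for 44 hours at 28 °C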
T cruzi repl – blocks replication of Trypanosoma cruzi | AID 1885 | T. cruzi beta-gal in NIH3T3, luminescence, 90 h | 300,000 compounds, 1.4% hits | inhibition, % (no concentration beside the values);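 active = mean inhibition across valid replicates above about 55%, limit read from the data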;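 also: signal also drops with host cell toxicity which is not excluded here; 0% = plate median of DMSO wells and 100% = zero luminescence signal; higher percent means less beta-gal luminescence so fewer parasites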
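Material: NIH/3T3 host cells with β-galactosidase reporter T. cruzi; Input: 5,000 host fibroblasts per well; Medium: DMEM, 2% fetal bovine serum; Compound: 50 nL DMSO compound solution per well; Schedule: 3 h host attachment, then at least 90 h co-culture; Detection: luminescent β-galactosidase signal after 60 min lysis.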
Hep lipid conf – confirmation of inhibitors of hepatic lipid droplet formation. shares compounds with Hep lipid drop. AML12 mouse hepatocytes, BODIPY lipid droplet imaging; droplets induced with 100 µM oleic acid. inhibition, % at 5.2 µM. 870 compounds, 65% hits;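 active = inhibition of lipid droplet metric at least 50%, with more than 300 cells in each of four replicates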;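 also: plate controls were DMSO with oleic acid for no effect and 5 µM Triacsin-C for full effect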
AML12 cytotox – toxic to AML12 mouse hepatocytes in counter-screen; shares compounds with Hep lipid drop; DAPI nuclear morphology cytotoxicity imaging; stronger effect = higher value; cells fed 100 µM oleate overnight; z-score at 5 µM; 870 compounds, 3% hits; AID 463200; in the data active = z-score above about 6.3;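 also: compound exposure lasted overnight at 37 °C before fixation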
AML12 tox ATP – confirmation of cytotoxicity in AML12 mouse hepatocytes; 530 tested, under 10 active; shares compounds with Hep lipid drop; AID 463219; cytotoxicity, % at 50 µM; AML12 mouse hepatocyte viability, ATP luminescence; cells loaded with 100 µM oleic acid;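 active = cytotoxicity above 50% in each of four replicates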;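 also: compound exposure lasted overnight at 37 °C before the ATP read; 0% = DMSO-treated cells and 100% = wells with no cells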
Rh123 counter – membrane potential counter-screen of mitochondrial pore inhibitors. shares compounds with MPTP block. isolated mitochondria, Rhodamine 123 fluorescence. inhibition, % at 10 µM. 5,000 compounds, 78% hits. AID 624504; in the data active = inhibition above about 22%;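 also: 0% = DMSO vehicle and 100% = positive control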
MPTP swell DR – dose response confirmation of mitochondrial permeability transition pore inhibitors. IC50, µM. shares compounds with MPTP block. isolated mitochondria swelling, absorbance. 780 compounds, 58% hits; in the data active = IC50 below about 20 µM
MPTP cs DR – active in counter-screen for permeability transition pore inhibitors; shares compounds with MPTP block; isolated mitochondria counterscreen, fluorescence read-out; IC50, µM; 780 compounds, 49% hits; in the data active = IC50 below about 80 µM
The depositor's hits bear a star; ! = repeats disagree. Only a selection was taken, and hits are over-represented in it overall.

Results for O=C(NCCC1=CCCCC1)C1CCN(S(=O)(=O)c2ccc(Br)s2)CC1 ?
Hep lipid drop: -8; MPTP block: 8; DTT redox prof: -1; L major viab: -7; T cruzi repl: 24

Results for CCOC(=O)Cn1c(=N)n(Cc2ccccc2)c2ccccc21 ?
MPTP block: 0; DTT redox prof: 0; L major viab: -2; T cruzi repl: -1

Results for CC(C)CNC(=O)c1ccccc1C(=O)NC1(C(=O)NCC(C)C)CCCC1 ?
MPTP block: -1

Results for C/C(=C\c1cccc(Cl)c1Cl)C(=O)c1c(C)cc(C)[nH]c1=O ?
Hep lipid drop: 52*; MPTP block: 1; T cruzi repl: 12; Hep lipid conf: 27; AML12 cytotox: 0.23

What do the screens show for `Cc1cc(C)nc(NCCO)n1`?
Hep lipid drop: 81*; MPTP block: 1; DTT redox prof: 0; L major viab: -1; T cruzi repl: -17; Hep lipid conf: 30; AML12 cytotox: -0.23

How did O=C1N(Cc2cccnc2)C[C@@H]2C[C@@H](c3cccc(Oc4ccccc4)c3)N3CCC[C@@]123 do in these assays?
Hep lipid drop: -12; MPTP block: 3; T cruzi repl: 36

How did CCCOC(=O)c1ccc(OCC(O)Cn2c(C)nc3ccccc32)cc1 (stereo unspecified) do in these assays?
Hep lipid drop: -2; MPTP block: 53*; DTT redox prof: -1; L major viab: 12; T cruzi repl: -22; Rh123 counter: 103*

How did O=C(NNc1ccnc2cc(Cl)ccc12)C1CCCCC1 do in these assays?
Hep lipid drop: -2; MPTP block: 99*; DTT redox prof: 1; L major viab: 10; T cruzi repl: 32; Rh123 counter: 90*

Results for CCN1CCN(Cc2ccc(NC(=O)c3ccc(C)c(NC(=O)C(=O)c4c[nH]c5ccccc45)c3)cc2C(F)(F)F)CC1 ?
Hep lipid drop: 63*; MPTP block: 94*!; T cruzi repl: 48; Hep lipid conf: 0; AML12 cytotox: 6.3*; Rh123 counter: -12

How did CCN1CCN(c2oc(-c3ccco3)nc2C#N)CC1 do in these assays?
Hep lipid drop: -7; MPTP block: 1; T cruzi repl: 17

How did COc1ccc(C2C(C#N)=C(C)NC(C)=C2C(=O)OC(C)C)c(OC)c1 (stereo unspecified) do in these assays?
Hep lipid drop: 11; MPTP block: 0; DTT redox prof: -1; L major viab: 29; T cruzi repl: 13

How did Cc1ccc(CN2CCN(CC(=O)NCCCN3CCN(c4ccc(F)cc4)CC3)C2=O)cc1 do in these assays?
MPTP block: 56*; DTT redox prof: 2; L major viab: -1; T cruzi repl: 16; Rh123 counter: 12; MPTP swell DR: 14*; MPTP cs DR: 18*

How did Cc1ccc(C(=O)CC(Nc2ccc(F)cc2)c2ccccc2)cc1 (stereo unspecified) do in these assays?
Hep lipid drop: 11; MPTP block: 3; DTT redox prof: 0; L major viab: 0; T cruzi repl: 12

Results for Cc1cc(C=O)c(O)cc1O ?
Hep lipid drop: 51*; MPTP block: -1; T cruzi repl: 1; Hep lipid conf: 27; AML12 cytotox: -0.29

Results for CSc1cccc(NC(=O)/C=C/c2ccccc2)c1 ?
MPTP block: 52*; DTT redox prof: 8; L major viab: 20; T cruzi repl: 1; Rh123 counter: 53*

What do the screens show for `O=C(Nc1cccc(Cl)c1)N1CCSc2cc(Cl)ccc21`?
MPTP block: 76*; DTT redox prof: -4; L major viab: 7; T cruzi repl: 24; Rh123 counter: 88*

How did O=C(c1cc(COc2cccc(C(F)(F)F)c2)on1)N1CCC(Oc2cccnc2)CC1 do in these assays?
Hep lipid drop: -21; MPTP block: 60*; T cruzi repl: 29; Rh123 counter: 83*

How did Cc1cccc(NC(=O)Cn2cc(C(=O)C3CC3)c3ccccc32)c1C do in these assays?
Hep lipid drop: -72; MPTP block: 56*; T cruzi repl: -57; Rh123 counter: 51*

Results for COc1ccc(S(=O)(=O)Nc2ccc(N3CCOCC3)cc2)cc1 ?
MPTP block: 0; T cruzi repl: 8

What do the screens show for `O=C(N/N=C/c1ccc(O)cc1)c1cccc(C(F)(F)F)c1`?
Hep lipid drop: 17; MPTP block: 1; DTT redox prof: 0; L major viab: 11; T cruzi repl: -18

What do the screens show for `COc1ccc(NC(=S)NC(=O)c2ccccc2Cl)cc1`?
Hep lipid drop: 57*; MPTP block: 1; DTT redox prof: 0; L major viab: 5; T cruzi repl: 6; Hep lipid conf: 39; AML12 cytotox: 0.017

How did CC(=O)c1c(C)[nH]c(C(=O)Nc2nc(-c3ccc(-c4ccccc4)cc3)cs2)c1C do in these assays?
Hep lipid drop: 95*; MPTP block: 94*; L major viab: 97*; T cruzi repl: 69*; Hep lipid conf: -2; AML12 cytotox: -0.39; Rh123 counter: 69*

How did O=C(NCCc1ccc(Cl)cc1)Nc1ccc(Cl)cc1 do in these assays?
Hep lipid drop: 17; MPTP block: 78*; T cruzi repl: 31; Rh123 counter: 98*

Results for O=S(=O)(c1ccc(Cl)c(NC(=S)N/N=C/c2c(F)cccc2F)c1)N1CCOCC1 ?
Hep lipid drop: 0; MPTP block: 57*; DTT redox prof: 0; L major viab: -2; T cruzi repl: 26; Rh123 counter: 47*

What do the screens show for `COc1ccc(NC(=O)N(C)[C@H]2C[C@H]3c4[nH]c5ccc(-c6ccc(OC)cc6)cc5c4CCN3C[C@H]2[C@H](C)O)cc1`?
MPTP block: 0

What do the screens show for `CC(Oc1ccc(Br)cc1)C(=O)Nc1ccc(S(=O)(=O)NC2=NCCCCC2)cc1` (stereo unspecified)?
MPTP block: 1

From PubChem BioAssay
